Screens (PubChem BioAssay)
HEK293 NFkB inh = inhibitors of PMA/ionomycin-induced NF-kB reporter, primary screen, antigen receptor NF-kB inhibitor project, cell-based, HEK-293 luciferase reporter, luminescence | 62,000 tested, 0.21% active | HEK-293 NF-kB luciferase reporter | inhibition, % at 3 µM;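 active means inhibition above the mean of all tested compounds plus 3 SD, cut at about 40% in these data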;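 further: 0% = stimulated DMSO wells and 100% = 10 µM reference inhibitor 5653914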
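Timing: 1 h pretreatment, 16 h stimulation, 37 °C; system: HEK-293 cells with stable firefly luciferase reporter driven by four HIV NF-kB elements; doses: 3 µM once, 0.30% DMSO; measured by: luciferase luminescence; control set: DMSO and 10 µM reference inhibitor; repeats: single test; reagent: PMA plus ionomycin mix as NF-kB-activating stimulus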
M1 ag = M1 muscarinic receptor agonists, primary screen, CHO-M1 cells, Fluo-4 calcium, agonist mode | Muscarinic acetylcholine receptor M1 | Fluo-4 calcium fluorescence; stronger effect = higher value | B-score at 10 µM | 64,000 tested, 3% active | AID 626, 2007;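 active means fluorescence rise, raw or as B-score row- and column-corrected plate score, outside the 99.7% band of its plate's samples, either direction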
Htt clearance = clearance of mutant huntingtin inclusions, primary screen, imaging, HeLa Exon1htt(103Q)mCFP, confocal imaging | aggregate imaging; zero = plate's median compound well | inhibition, % at 1.5 µM | 47,000 tested, 0.42% active | AID 853, 2007;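 active means inhibition of aggregate fluorescence above about 70%, also judged a hit by eye on the cell image, limit read from the data, passing the limit was not always enough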;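 further: cells exposed to compound for three days before fixation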
D1 mod = D1 CRE-luciferase signal change, two-sided – cell-based, HEK293 D1, dopamine EC30, D1 allosteric modulator project, primary screen; 58,000 tested, 5.9% active; B-score at 10 µM; AID 641, 2007; D(1A) dopamine receptor (Homo sapiens), P21728; dopamine EC30 potentiation; actives deviate in either direction;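 active means luminescence count or its row- and column-corrected plate score outside the 99.7% band of the plate's sample wells, on either side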
Target sequence (P21728 whole entry, looked up): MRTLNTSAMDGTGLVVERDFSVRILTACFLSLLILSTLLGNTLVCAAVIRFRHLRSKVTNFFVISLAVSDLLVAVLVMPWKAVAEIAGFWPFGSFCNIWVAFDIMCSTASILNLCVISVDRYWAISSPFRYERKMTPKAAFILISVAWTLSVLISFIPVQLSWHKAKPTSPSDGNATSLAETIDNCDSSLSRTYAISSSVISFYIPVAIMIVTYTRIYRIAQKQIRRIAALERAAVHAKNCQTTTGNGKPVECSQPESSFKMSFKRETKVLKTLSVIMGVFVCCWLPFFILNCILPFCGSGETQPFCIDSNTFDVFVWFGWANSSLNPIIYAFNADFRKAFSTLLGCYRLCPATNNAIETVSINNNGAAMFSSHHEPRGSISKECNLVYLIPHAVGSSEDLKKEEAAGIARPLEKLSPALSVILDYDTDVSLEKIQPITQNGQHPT
Jurkat viability = cytotoxicity toward Jurkat T cells, primary screen, cytotoxicity control, cell-based, Jurkat E6.1, 60K MLSMR library; Jurkat E6.1 viability, ATP luminescence, 48 h; inhibition, % at 4 µM; 56,000 tested, 1.2% active;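 active means inhibition above the mean inhibition of all tested compounds plus 3 SD, cut at about 28% in these data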
M1 antag = antagonists of rat M1 muscarinic receptor. CHO-M1 cells, Fluo-4 calcium, ACh EC80 antagonist mode; stronger effect = lower value. Muscarinic acetylcholine receptor M1 (Rattus norvegicus), P08482. 64,000 tested, 3.4% active. B-score at 10 µM. AID 628, 2007;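 active means calcium fluorescence response, raw or row-and-column corrected B-score, differing from the plate sample mean either way at a set confidence level, mostly lower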
D1 PAM confirm = D1 receptor positive allosteric modulators, retest, confirmation, cell-based, HEK293 D1, CRE-luciferase, duplicate | shares compounds with D1 mod | dopamine EC30 potentiation; stronger effect = higher value | luminescence at 10 µM | 2,200 tested, 88% active | AID 642, 2007;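 active means luminescence in either of two replicates above the same-plate mean plus 3 SD of the low-dose dopamine control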
D1 no dopamine = D1 receptor agonism without dopamine, confirmation, mechanism study for D1 allosteric modulator project, cell-based, HEK293 D1, CRE-luciferase, secondary assay 1 | luminescence, no dopamine; stronger effect = higher value | 1,900 tested, 0.8% active | luminescence at 10 µM | shares compounds with D1 mod | AID 646, 2007; in the data active means luminescence above about 3900
Isoprot counter = counter-screen for D1 modulators: isoproterenol response in HEK293 cells | shares compounds with D1 mod | HEK293 D1 CRE-luciferase, isoproterenol EC30 counter-screen; stronger effect = higher value | luminescence at 10 µM | 2,200 tested, 63% active | AID 647;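 active means luminescence in either replicate above plate mean of wells with a partly effective reference agonist dose plus 3 SD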;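 further: isoproterenol raises cAMP through native beta-adrenoceptor Gs so signal bypasses D1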
* = called active by the depositor; nt = no result shown. This is a sample that favours compounds with a hit; in the whole collection about 9.5% have one here.

SMILES	HEK293 NFkB inh	M1 ag	Htt clearance	D1 mod	Jurkat viability	M1 antag	D1 PAM confirm	D1 no dopamine	Isoprot counter
CC12CC(c3ccccc3O1)C(C(=O)NCc1ccccc1)C(=O)N2 (stereo unspecified)	-3.3	0.49	52.1	-0.897	2.4	-0.0275	nt	nt	nt
CN(C)C(CNC(=O)CSc1nnc(-c2ccco2)o1)c1ccccc1 (stereo unspecified)	22.0	-0.145	-42.9	-0.52	-4.0	0.733	nt	nt	nt
CCc1ccc(C2CC(c3ccccc3)Nc3nc(N)nn32)cc1 (stereo unspecified)	8.8	-0.18	nt	2.7	7.4	-0.0162	nt	nt	nt
CN(Cc1ccccc1)S(=O)(=O)c1ccc(NC(=O)C2CCCO2)cc1 (stereo unspecified)	12.4	0.169	nt	0.347	12.1	0.363	nt	nt	nt
CCOC(=O)c1oc2ccc(Br)cc2c1CSc1nnc(C)s1	13.3	0.792	-49.5	3.62	4.0	0.541	nt	nt	nt
CCNc1nc(C)nc2c1oc1ccccc12	5.6	-0.1	nt	9.33*	nt	0.495	16376*	nt	3480*
COc1ccc(NC2c3ncccc3C(=O)N2Cc2ccccc2)c(OC)c1 (stereo unspecified)	11.0	-0.709	nt	19*	7.8	0.229	14524*	1572	4532*
Cc1ccccc1Cn1c(=O)n(CCCC(=O)NCc2ccco2)c(=O)c2ccccc21	12.9	1.61	nt	5.52*	3.4	-1.59	11052*	1848	4208*
Cc1ccccc1OCCCn1c(=O)sc2ccccc21	nt	nt	-26.1	nt	nt	nt	nt	nt	nt
Cc1ccc(NC2c3ncccc3C(=O)N2Cc2ccc(F)cc2)cc1 (stereo unspecified)	9.4	-1.31	nt	7.46*	1.6	-0.268	10592*	nt	3100*
CCc1ccc(NC(=O)CCNS(=O)(=O)c2cccc3nonc23)cc1	17.4	2.02	nt	nt	nt	0.838	nt	nt	nt
OCCNc1nc(C2CC2)nc2c1nnn2Cc1ccccc1Cl	3.1	-0.271	nt	8.9*	7.1	-0.0732	14928*	1728	2932
O=C(Nc1ccccc1Oc1ccccc1)c1cnccn1	9.9	1.62	23.7	4.08*	10.8	0.0328	9216*	1488	2808
CCCN1C(=O)c2cc(C(=O)NCCc3cccc(C)c3)ccc2C1O (stereo unspecified)	24.1	-0.53	nt	0.874	0.3	0.884	nt	nt	nt
COc1ccc(-c2cnnn2-c2ccc(N)cc2)cc1OC	7.0	-0.0488	nt	10.7*	-2.1	0.0285	19800*	1764	5000*
CCOc1nc(-c2ccncc2)nc2ccccc12	nt	0.842	34.9	13.3*	nt	0.638	14136*	1720	4324*
Clc1ccc(OCc2nnc3n2N=C(c2ccc4c(c2)OCCO4)CS3)c(Cl)c1	-2.8	0.439	nt	3.97*	3.4	0.265	9040*	1568	3300*
CCCc1nccn1S(=O)(=O)c1cc(OC)ccc1OC	nt	nt	-72.0	nt	nt	nt	nt	nt	nt
CC(Oc1ccccc1Cl)c1nnc(N)s1 (stereo unspecified)	nt	nt	-11.6	nt	nt	nt	nt	nt	nt
CCn1cc(C(=O)NCc2ccco2)c(=O)c2cc(S(=O)(=O)N3CCCCCC3)ccc21	15.3	0.511	nt	0.784	22.9	0.607	nt	nt	nt
COc1ccc(-c2cc(-c3ccccc3O)[nH]n2)cc1OC	-2.4	1.13	nt	3.37*	-2.0	-0.92	8764*	1644	3764*
CC(=O)c1cccc(NC(=O)NC(C)c2ccncc2)c1 (stereo unspecified)	17.8	-0.668	22.2	nt	-7.1	-0.116	nt	nt	nt
